Consider two compounds from ChEMBL document CHEMBL3352402, “Pharmacological evaluation and docking studies of α,β-unsaturated carbonyl based synthetic compounds as inhibitors of secretory phospholipase A₂, cyclooxygenases, lipoxygenase and proinflammatory cytokines” (Bioorg Med Chem, 2014).

Experiment [1] is described as follows: Inhibition of sPLA2-V (unknown origin) using substrate 1,2-bis(heptanoylthio)-glycerophosphocholine by Ellman's method based photometric assay. Also noted: species or system Homo sapiens. For orientation: DTNB colorimetry detects thiols as they appear.
The target in experiment [2] is Lipoxygenase (Glycine max) (UniProt Q39829). Put plainly: (§1) Inhibition of soybean lipoxygenase after 5 mins by colorimetric assay. The gist of the method:
(§2)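 Purified soybean lipoxygenase resuspended in 0.1 M Tris-HCl, pH 7. Enzyme plus test sample was started with substrate (dissolved in KOH, diluted to 1 mM) at room temperature for 5 min. Chromogen was added for 5 min to stop the reaction, then absorbance read at 490 nm. Activity is relative to enzyme plus substrate alone.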

In the next experiment the target is Lipoxygenase (Glycine max, UniProt Q39829). The experiment is described as §1. The gist of the method:
as §2

The target in experiment [3] is Lipoxygenase (Glycine max) (UniProt Q39829). Put plainly: Inhibition of soybean lipoxygenase at 40 ug/mL after 5 mins by colorimetric assay.
In experiment [4] the target is T1, Prostaglandin G/H synthase 2 (Homo sapiens, UniProt P35354).
T1 sequence (P35354 whole entry): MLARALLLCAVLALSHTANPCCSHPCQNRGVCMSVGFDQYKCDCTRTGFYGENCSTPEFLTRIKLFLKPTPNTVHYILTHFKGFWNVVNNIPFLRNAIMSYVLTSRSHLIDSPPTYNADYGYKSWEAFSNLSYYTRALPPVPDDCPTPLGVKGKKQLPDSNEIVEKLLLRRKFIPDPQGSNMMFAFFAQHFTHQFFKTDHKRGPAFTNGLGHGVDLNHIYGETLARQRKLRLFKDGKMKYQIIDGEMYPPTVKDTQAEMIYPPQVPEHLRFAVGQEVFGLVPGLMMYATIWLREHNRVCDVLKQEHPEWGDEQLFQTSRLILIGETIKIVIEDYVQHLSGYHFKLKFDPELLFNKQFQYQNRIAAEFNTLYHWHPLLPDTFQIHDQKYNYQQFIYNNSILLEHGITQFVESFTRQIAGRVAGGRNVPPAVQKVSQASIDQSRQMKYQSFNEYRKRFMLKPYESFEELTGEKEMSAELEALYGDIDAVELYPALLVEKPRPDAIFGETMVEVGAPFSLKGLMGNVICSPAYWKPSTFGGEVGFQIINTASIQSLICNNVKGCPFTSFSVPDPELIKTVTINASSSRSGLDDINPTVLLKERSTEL
Briefly: Inhibition of human recombinant COX2 using arachidonic acid substrate assessed as PGE2 production ELISA method after 2 mins. A general note: An ELISA detects its analyte on a solid surface through an enzyme-linked reagent.

Experiment [5] has as its target T2, Prostaglandin G/H synthase 1 (Ovis aries, UniProt P05979).
T2 sequence (P05979 whole entry): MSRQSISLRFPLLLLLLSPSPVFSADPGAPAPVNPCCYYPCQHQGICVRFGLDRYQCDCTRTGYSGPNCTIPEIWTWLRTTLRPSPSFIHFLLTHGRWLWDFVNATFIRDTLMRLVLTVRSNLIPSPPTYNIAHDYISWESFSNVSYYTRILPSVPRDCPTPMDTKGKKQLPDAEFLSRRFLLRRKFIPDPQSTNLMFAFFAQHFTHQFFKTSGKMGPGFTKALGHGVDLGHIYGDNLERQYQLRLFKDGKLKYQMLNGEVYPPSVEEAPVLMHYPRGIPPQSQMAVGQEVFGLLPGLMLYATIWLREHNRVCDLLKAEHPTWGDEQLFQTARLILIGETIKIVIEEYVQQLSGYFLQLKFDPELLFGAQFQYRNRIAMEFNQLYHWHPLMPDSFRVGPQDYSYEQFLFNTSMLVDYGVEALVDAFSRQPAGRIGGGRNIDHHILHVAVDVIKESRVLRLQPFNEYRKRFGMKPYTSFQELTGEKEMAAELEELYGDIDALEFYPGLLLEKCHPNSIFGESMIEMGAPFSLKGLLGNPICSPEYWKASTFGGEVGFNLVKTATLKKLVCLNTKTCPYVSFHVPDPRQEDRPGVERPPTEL
Briefly: Inhibition of ovine COX1 using arachidonic acid substrate assessed as PGE2 production ELISA method after 2 mins.

In general, IC50 refers to the midpoint of a concentration-inhibition curve. The inhibition is the drop in the measured response relative to a control, in per cent.

On to `CCOC(OCC)c1ccc(/C=C/C(=O)C2CCc3ccccc3C2=O)cc1` (stereo unspecified), for which the IC50 in experiment [1] was 27.7 µM; against Lipoxygenase it was 52.2 µM; in experiment [4], 13.3 µM; in experiment [5] it was 1.12 µM. Further, the inhibition in experiment [2] and in experiment [3] was 69.5% each time.
In the case of `COc1cc(/C=C/C(=O)CC(=O)/C=C/c2ccc(O)c(OC)c2)ccc1O` [CURCUMIN], the IC50 in experiment [1] was found to be 10.1 µM; at Lipoxygenase it was 59.5 µM; in experiment [5], 29.7 µM. For the same compound, the values for the inhibition result in experiment [2] and in experiment [3] were “Dose-dependent effect” and 68.3%, respectively.
